The record followed here is ChEMBL document CHEMBL3351976, “Flexible, polymer-supported synthesis of sphingosine derivatives provides ceramides with enhanced biological activity” (Bioorg Med Chem, 2014).

Assay [1] can be described thus: Antiproliferative activity against rat PC12 cells after 24 hrs by Alamar blue assay. The format is functional, cell-based, PC-12. As to conditions: for IC50: pc-12; for pIC50: Rattus norvegicus, PC-12, 24 h, read-out: IC50. An outline of the steps:
(§1)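 Cells seeded at 5000 per well and preincubated 24 h at 37 °C/5% CO₂, then exposed to compounds in DMSO (final DMSO 0.5%; DMSO-only controls) at 6.25–200 µM for a further 24 h at 37 °C. Alamar Blue added to 10% final, fluorescence read (ex 535/em 590 nm) after 4 h and 24 h further incubation. IC50 from triplicates.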

Another assay deals with HepG2. Put plainly: Antiproliferative activity against human HepG2 cells after 24 hrs by Alamar blue assay. As to conditions: for IC50: hepg2; for pIC50: Homo sapiens, HepG2, 24 h, read-out: IC50. It is filed as functional, cell-based. An outline of the steps:
as §1
In general terms: The colour change of resazurin is a common sign of viable cells or microbes.

Assay [2] in a line: Antiproliferative activity against human HL60 cells after 24 hrs by Alamar blue assay. The format is functional, cell-based, HL-60. As to conditions: for IC50: hl-60; for pIC50: Homo sapiens, HL-60, 24 h, read-out: IC50. In short, it runs like this: as §1

pIC50: −log10 of the molar value.

For `CC(=O)N[C@@H](CO)[C@H](O)/C=C/c1ccccc1`, the IC50 entry (in assay [1]; in the assay with HepG2; in assay [2]) was “ND(Unstable)” in each case.

Turning to `CC(=O)N[C@@H](CO)C(=O)/C=C/c1ccccc1`, the results for the pIC50 (in assay [1]; with HepG2; in assay [2]) were 4.38, below 3.70 and 4.32, respectively.

Turning to `CCCCCCCCCCCCC/C=C/[C@@H](O)[C@H](CO)NC(C)=O`, the pIC50 (in general, the negative decadic logarithm of the IC50, by convention in mol/L) in assay [1] was 4.01; in the assay on HepG2, 4.24; in assay [2], 4.59.

For `CC(=O)N[C@@H](CO)C(=O)/C=C/c1ccc(-c2ccccc2)cc1`, the figures for the pIC50 (in assay [1]; with HepG2; in assay [2]) were 4.23, 4.39 and 4.30, respectively.

For the compound `CC(=O)N[C@@H](CO)[C@H](O)/C=C/c1ccc(-c2ccccc2)cc1`, the IC50 entry (in assay [1]; with HepG2; in assay [2]) was “ND(Unstable)” each time.

Turning to `CCCCCCCCCCCCC/C=C/C(=O)[C@H](CO)NC(C)=O`, the negative logarithm of the IC50 (pIC50) is below 3.70 in assay [1], 3.76 with HepG2 and 4.37 in assay [2].

Take `CCCCCCCCc1ccc(/C=C/C(=O)[C@H](CO)NC(C)=O)cc1`: the pIC50 in assay [1] is 4.15; with HepG2, 4.19. In assay [2], the IC50 result is given as “ND(Unstable)”.

As to `CCCCCCCCc1ccc(/C=C/[C@@H](O)[C@H](CO)NC(C)=O)cc1`, the pIC50 was 4.40 in assay [1], 4.51 in the assay with HepG2 and 4.96 in assay [2].
